ChEMBL document CHEMBL2086229, “Synthesis and biological activities of 4-substituted pyrrolo[2,3-a]carbazole Pim kinase inhibitors” (Eur J Med Chem, 2012)
Calls of active or inactive are those of the source. No cut-off for these calls is given here.

Assays:
[1] = biological target: T1, Serine/threonine-protein kinase pim-1 (Homo sapiens, UniProt P11309); assay: Inhibition of human Pim1 using RSRHSSYPAGT as substrate assessed as residual activity at 10 uM
Target sequence in this assay (P11309 whole entry, looked up): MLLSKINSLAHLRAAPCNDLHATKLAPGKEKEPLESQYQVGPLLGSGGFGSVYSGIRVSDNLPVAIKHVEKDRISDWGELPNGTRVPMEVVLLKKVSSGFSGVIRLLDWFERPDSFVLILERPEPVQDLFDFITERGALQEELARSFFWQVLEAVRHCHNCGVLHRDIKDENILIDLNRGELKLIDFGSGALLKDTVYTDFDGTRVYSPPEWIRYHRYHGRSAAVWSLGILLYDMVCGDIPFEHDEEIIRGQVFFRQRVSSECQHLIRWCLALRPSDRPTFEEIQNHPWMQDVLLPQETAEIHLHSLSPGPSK

[2] = biological target: T1, Serine/threonine-protein kinase pim-1; assay: Inhibition of human Pim1 using RSRHSSYPAGT as substrate assessed as residual activity at 1 uM
Target sequence in this assay (P11309 whole entry, looked up): as above

[3] = biological target: Serine/threonine-protein kinase pim-2 (Homo sapiens) (UniProt Q9P1W9); assay: Inhibition of human Pim2 using RSRHSSYPAGT as substrate assessed as residual activity at 10 uM
Sequence of Serine/threonine-protein kinase pim-2 (Homo sapiens) (Q9P1W9 whole entry, looked up): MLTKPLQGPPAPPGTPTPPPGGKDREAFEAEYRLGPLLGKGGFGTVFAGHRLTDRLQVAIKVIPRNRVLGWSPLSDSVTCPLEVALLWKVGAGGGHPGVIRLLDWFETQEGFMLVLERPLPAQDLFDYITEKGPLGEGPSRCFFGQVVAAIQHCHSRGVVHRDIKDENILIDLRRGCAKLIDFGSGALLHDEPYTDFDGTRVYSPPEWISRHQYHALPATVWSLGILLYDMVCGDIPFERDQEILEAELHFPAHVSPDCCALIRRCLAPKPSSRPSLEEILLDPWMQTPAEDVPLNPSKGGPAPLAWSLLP

[4] = biological target: Serine/threonine-protein kinase pim-2 (Homo sapiens) (UniProt Q9P1W9); assay: Inhibition of human Pim2 using RSRHSSYPAGT as substrate assessed as residual activity at 1 uM
[5] = biological target: T2, Serine/threonine-protein kinase pim-3 (Homo sapiens, UniProt Q86V86); assay: Inhibition of human Pim3 using RSRHSSYPAGT as substrate assessed as residual activity at 10 uM
[6] = biological target: T2, Serine/threonine-protein kinase pim-3; assay: Inhibition of human Pim3 using RSRHSSYPAGT as substrate assessed as residual activity at 1 uM
PA-1 [7] = assay: Antiproliferative activity against human PA1 cells assessed as growth inhibition at 1 uM after 48 hrs by resazurin reduction test; type: functional, cell-based
Method in brief: (§1)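 PA1 and PC3 cells seeded at 5 × 10³ per well, adhered 16 h, then exposed 48 h continuously to a single drug concentration (1 or 10 μM) from 20 mM DMSO stock. Growth read by resazurin reduction (25 μg/mL, 1 h, 37 °C), fluorescence ex 530/em 590 nm, as survival relative to control wells after blank subtraction.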

PA-1 [8] = assay: Antiproliferative activity against human PA1 cells assessed as growth inhibition at 10 uM after 48 hrs by resazurin reduction test; type: functional, cell-based; method in brief: as §1
PC-3 [9] = assay: Antiproliferative activity against human PC3 cells assessed as growth inhibition at 1 uM after 48 hrs by resazurin reduction test; type: functional, cell-based; method in brief: as §1
PC-3 [10] = assay: Antiproliferative activity against human PC3 cells assessed as growth inhibition at 10 uM after 48 hrs by resazurin reduction test; type: functional, cell-based; method in brief: as §1
[11] = biological target: T2, Serine/threonine-protein kinase pim-3; assay: Inhibition of human Pim3 using RSRHSSYPAGT as substrate
PA-1 [12] = assay: Antiproliferative activity against human PA1 cells after 48 hrs by resazurin reduction test; type: functional, cell-based
Method in brief: (§2)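 Cells kept as monolayers in Glutamax MEM with Earle's salts, 10% fetal calf serum, sodium pyruvate, non-essential amino acids and gentamicin, 37 °C, 5% CO2. Seeded at 5 × 10³ cells/well, adhered 16 h, then given drug from 20 mM DMSO stock for 48 h continuously. Resazurin (25 μg/mL, 1 h, 37 °C) fluorescence read at ex 530/em 590 nm. IC50 taken from concentration–survival curve versus control wells, blank subtracted.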

PC-3 [13] = assay: Antiproliferative activity against human PC3 cells after 48 hrs by resazurin reduction test; type: functional, cell-based; method in brief: as §2
DU-145 = assay: Antiproliferative activity against human DU145 cells after 48 hrs by resazurin reduction test; type: functional, cell-based; method in brief: as §2
[14] = biological target: T1, Serine/threonine-protein kinase pim-1; assay: Inhibition of human Pim1 using RSRHSSYPAGT as substrate
Target sequence in this assay (P11309 whole entry): as the sequence (P11309 whole entry, looked up) above

[15] = Antiproliferative activity against human fibroblasts after 48 hrs by resazurin reduction test; type: cell-based; conditions: Fibroblast; method in brief: as §2

Row | Compound | Activity [1] [%] | Activity [2] [%] | Activity [3] [%] | Activity [4] [%] | Activity [5] [%] | Activity [6] [%] | IC50 [11] [µM] | IC50 [14] [µM] | IC50 (PC-3 [13]; PC-3, 48 h) [µM] | IC50 (DU-145; DU-145, 48 h) [µM] | growth inhibition (GI) (PA-1 [7]) | growth inhibition (GI) (PA-1 [8]) | growth inhibition (GI) (PC-3 [9]) | growth inhibition (GI) (PC-3 [10]) | growth inhibition (GI) (PA-1 [12]) | growth inhibition (GI) (PC-3 [13]) | growth inhibition (GI) (DU-145) | IC50 [15] [µM] | IC50 (PA-1 [12]; PA-1, 48 h) [µM]
1 | COC(=O)c1cc2c3ccccc3[nH]c2c2[nH]ccc12 | 15 | 57 | 75 | 95 | 24 | 47 | 0.5 | 3 | 6 | > 50 |  |  |  |  |  |  |  | 8 | 27
2 | O=Cc1c[nH]c2c1ccc1c3ccccc3[nH]c12 |  |  |  |  |  |  |  |  |  |  |  |  |  |  |  |  |  | 21 | 

Second part, led by results:

Row | Activity [1] [%] | Activity [2] [%] | Activity [3] [%] | Activity [4] [%] | Activity [5] [%] | Activity [6] [%] | IC50 [11] [µM] | IC50 [14] [µM] | IC50 (PC-3 [13]; PC-3, 48 h) [µM] | IC50 (DU-145; DU-145, 48 h) [µM] | Compound | growth inhibition (GI) (PA-1 [7]) | growth inhibition (GI) (PA-1 [8]) | growth inhibition (GI) (PC-3 [9]) | growth inhibition (GI) (PC-3 [10]) | growth inhibition (GI) (PA-1 [12]) | growth inhibition (GI) (PC-3 [13]) | growth inhibition (GI) (DU-145) | IC50 [15] [µM] | IC50 (PA-1 [12]; PA-1, 48 h) [µM]
3 | 87 | 103 | 89 | 101 | 55 | 103 |  |  |  |  | Nc1cccc2[nH]c3c(cc(C(=O)O)c4cc[nH]c43)c12 | inactive | inactive | inactive | inactive |  |  |  |  | 
4 | 39 | 90 | 77 | 93 | 16 | 40 | 0.41 |  |  |  | COC(=O)c1cc2c([nH]c3cccc(N)c32)c2[nH]ccc12 |  |  |  |  | inactive | inactive | inactive |  | 
5 | 70 | 90 | 93 | 100 | 65 | 101 |  |  |  |  | O=C(O)c1cc2c3ccccc3[nH]c2c2[nH]ccc12 | inactive | inactive | inactive | inactive |  |  |  |  | 
